Experiments:
[1] = biological target: Hepatocyte growth factor receptor (Homo sapiens) (UniProt P08581); experiment: Inhibition of MET assessed as enzyme residual activity at 10 uM relative to untreated control
In short: (§1)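 Residual kinase activity at 10 μM compound, determined by a commercial kinase profiling service (Millipore) across 15 kinases of different classes. Each compound tested in duplicate.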

[2] = biological target: Vascular endothelial growth factor receptor 2 (Homo sapiens, UniProt P35968); experiment: Inhibition of VEGFR2 assessed as enzyme residual activity at 10 uM relative to untreated control; in short: as §1
Chain of Vascular endothelial growth factor receptor 2 (P35968 whole entry): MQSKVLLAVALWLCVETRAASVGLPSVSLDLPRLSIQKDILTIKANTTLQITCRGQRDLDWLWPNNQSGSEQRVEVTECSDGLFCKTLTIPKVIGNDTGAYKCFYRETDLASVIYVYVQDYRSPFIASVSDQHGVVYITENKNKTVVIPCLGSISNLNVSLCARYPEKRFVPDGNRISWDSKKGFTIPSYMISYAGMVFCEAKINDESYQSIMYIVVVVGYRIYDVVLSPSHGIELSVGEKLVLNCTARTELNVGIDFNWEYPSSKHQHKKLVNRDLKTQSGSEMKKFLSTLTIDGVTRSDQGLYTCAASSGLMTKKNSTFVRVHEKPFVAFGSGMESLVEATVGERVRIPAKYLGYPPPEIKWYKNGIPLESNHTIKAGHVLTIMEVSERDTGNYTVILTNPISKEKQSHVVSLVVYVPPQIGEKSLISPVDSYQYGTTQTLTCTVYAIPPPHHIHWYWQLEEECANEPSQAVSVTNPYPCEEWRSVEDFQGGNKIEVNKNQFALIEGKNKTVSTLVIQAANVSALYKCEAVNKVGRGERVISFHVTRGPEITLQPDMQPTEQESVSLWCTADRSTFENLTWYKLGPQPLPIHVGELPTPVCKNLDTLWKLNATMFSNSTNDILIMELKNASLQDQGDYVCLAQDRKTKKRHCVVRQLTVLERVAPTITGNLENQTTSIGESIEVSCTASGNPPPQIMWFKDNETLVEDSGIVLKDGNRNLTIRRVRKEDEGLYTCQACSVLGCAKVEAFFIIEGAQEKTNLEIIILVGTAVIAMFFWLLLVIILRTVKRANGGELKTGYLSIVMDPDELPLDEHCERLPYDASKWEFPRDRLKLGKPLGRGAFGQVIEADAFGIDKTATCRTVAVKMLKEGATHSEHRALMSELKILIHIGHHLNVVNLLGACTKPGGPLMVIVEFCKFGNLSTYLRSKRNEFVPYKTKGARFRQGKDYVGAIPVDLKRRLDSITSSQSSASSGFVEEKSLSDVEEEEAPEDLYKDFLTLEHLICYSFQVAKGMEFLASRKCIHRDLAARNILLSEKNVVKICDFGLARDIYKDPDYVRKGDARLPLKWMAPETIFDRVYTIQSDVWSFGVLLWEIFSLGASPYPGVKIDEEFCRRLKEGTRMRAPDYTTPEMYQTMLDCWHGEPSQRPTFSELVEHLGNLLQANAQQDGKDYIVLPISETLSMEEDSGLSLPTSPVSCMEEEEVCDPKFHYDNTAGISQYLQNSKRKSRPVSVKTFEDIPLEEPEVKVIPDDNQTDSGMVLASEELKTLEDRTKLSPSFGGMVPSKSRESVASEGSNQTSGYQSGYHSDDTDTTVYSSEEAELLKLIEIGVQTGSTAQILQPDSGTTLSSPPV

[3] = biological target: T1, Receptor-type tyrosine-protein kinase FLT3 (Homo sapiens, UniProt P36888); experiment: Inhibition of FLT3
T1 sequence (P36888 whole entry): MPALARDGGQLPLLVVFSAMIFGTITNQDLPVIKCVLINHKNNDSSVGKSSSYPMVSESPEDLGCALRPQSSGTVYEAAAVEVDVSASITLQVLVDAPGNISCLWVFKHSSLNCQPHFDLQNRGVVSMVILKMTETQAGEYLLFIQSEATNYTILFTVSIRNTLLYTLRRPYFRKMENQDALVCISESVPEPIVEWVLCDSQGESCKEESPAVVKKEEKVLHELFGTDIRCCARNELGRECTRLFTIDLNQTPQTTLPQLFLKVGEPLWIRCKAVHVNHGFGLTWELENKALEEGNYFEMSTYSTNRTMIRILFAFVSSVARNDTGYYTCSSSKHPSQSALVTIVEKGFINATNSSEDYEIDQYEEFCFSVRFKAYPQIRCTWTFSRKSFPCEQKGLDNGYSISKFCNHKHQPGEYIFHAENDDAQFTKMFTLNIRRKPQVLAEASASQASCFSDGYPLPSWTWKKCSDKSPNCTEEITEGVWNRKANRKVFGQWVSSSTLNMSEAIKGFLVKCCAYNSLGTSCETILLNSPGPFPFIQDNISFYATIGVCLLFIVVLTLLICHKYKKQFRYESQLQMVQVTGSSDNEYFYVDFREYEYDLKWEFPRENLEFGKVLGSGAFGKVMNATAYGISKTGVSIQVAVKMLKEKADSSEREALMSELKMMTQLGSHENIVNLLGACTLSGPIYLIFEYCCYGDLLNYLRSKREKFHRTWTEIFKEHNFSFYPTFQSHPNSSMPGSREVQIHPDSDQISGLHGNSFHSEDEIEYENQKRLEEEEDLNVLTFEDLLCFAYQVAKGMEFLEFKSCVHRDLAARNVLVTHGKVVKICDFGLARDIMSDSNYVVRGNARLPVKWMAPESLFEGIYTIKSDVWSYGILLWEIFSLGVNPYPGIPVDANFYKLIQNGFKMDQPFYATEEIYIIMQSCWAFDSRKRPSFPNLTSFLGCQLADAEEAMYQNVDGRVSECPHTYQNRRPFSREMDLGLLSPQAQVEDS
In short: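 Run as an outsourced kinase profiling service (Millipore IC50 Profiler), with the protocol referred to the provider. Gives IC50 values and residual activity at 10 μM test compound. Compounds tested in duplicate.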

Chain of Hepatocyte growth factor receptor (Homo sapiens) (P08581 whole entry): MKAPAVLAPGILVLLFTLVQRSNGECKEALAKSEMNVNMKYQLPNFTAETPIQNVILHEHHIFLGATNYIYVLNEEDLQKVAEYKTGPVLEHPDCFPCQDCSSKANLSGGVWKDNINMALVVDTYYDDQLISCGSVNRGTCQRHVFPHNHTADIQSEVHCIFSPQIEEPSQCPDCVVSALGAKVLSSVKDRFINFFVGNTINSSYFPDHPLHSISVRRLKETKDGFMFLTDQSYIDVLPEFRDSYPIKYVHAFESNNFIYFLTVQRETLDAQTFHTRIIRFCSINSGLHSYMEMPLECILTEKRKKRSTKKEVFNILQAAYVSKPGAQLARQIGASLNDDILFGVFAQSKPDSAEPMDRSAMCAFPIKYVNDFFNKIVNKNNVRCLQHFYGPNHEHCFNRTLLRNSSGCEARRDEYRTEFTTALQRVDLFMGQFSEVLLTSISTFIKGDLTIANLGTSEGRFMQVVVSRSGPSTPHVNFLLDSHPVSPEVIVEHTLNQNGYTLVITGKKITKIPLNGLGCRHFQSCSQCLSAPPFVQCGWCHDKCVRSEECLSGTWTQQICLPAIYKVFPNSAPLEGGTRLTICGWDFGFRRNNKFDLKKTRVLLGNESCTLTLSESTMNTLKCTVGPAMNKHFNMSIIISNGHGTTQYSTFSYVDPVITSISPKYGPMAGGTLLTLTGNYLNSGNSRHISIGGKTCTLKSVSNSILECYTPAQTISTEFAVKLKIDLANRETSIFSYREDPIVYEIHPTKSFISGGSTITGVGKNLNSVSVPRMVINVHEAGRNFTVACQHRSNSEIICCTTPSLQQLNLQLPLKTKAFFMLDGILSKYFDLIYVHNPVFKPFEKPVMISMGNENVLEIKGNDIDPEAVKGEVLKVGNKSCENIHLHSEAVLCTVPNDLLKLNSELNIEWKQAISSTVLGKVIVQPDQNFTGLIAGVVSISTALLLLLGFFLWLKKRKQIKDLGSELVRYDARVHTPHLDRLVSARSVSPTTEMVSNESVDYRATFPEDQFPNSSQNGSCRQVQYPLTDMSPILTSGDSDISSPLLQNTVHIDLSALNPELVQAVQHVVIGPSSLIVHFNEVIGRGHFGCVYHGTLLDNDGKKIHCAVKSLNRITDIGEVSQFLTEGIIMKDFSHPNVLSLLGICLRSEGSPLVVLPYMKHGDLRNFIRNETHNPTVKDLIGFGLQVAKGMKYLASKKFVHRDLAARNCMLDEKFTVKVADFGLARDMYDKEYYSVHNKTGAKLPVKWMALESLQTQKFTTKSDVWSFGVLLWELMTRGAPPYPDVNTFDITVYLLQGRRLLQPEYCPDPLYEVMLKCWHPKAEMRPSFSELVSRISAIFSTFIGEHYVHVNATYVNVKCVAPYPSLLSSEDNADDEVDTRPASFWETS

SMILES: COc1cc(C2=C(c3c[nH]c4cnccc34)C(=O)NC2=O)cc(OC)c1OC
- Activity [1]: 83%
- Activity [2]: 1%
- IC50 [3]: 18 nM
